{
  "source": "ChEMBL document CHEMBL1240360",
  "about": "“TMC278, a next-generation nonnucleoside reverse transcriptase inhibitor (NNRTI), active against wild-type and NNRTI-resistant HIV-1” (Antimicrob Agents Chemother, 2010)",
  "key": {"[1]": {"test_system": "Human immunodeficiency virus 1", "assay": "Antiviral activity against Human immunodeficiency virus 1 group M subtype AG assessed as days f for viral replication at 200 nM by cell based assay", "type": "functional"}, "[2]": {"test_system": "Human immunodeficiency virus 1", "assay": "Antiviral activity against Human immunodeficiency virus 1 group M subtype H assessed as days to viral replication breakthrough at 200 nM by cell based assay", "type": "functional"}, "[3]": {"test_system": "Human immunodeficiency virus 1", "assay": "Antiviral activity against Human immunodeficiency virus 1 group M subtype C assessed as days to viral replication breakthrough at 40 nM by cell based assay", "type": "functional"}, "[4]": {"test_system": "Human immunodeficiency virus 1", "assay": "Antiviral activity against Human immunodeficiency virus 1 group M subtype AE assessed as days to viral replication breakthrough at 200 nM by cell based assay", "type": "functional"}, "[5]": {"test_system": "Human immunodeficiency virus 1", "assay": "Antiviral activity against Human immunodeficiency virus 1 subtype G infected in human MT4 cells assessed as reduction in virus induced cytopathicity", "type": "functional, organism-based", "procedure,_shortened": "(§1)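 Recombinant viruses were made by recombining patient-derived HIV-1 RT-PR sequences into an RT-PR-deleted HXB2 proviral clone transfected into MT4 cells. Subtype was assigned from PR/RT sequence by Smith-Waterman alignment to HXB2. MT4 cells (1.5 × 10^5/ml) were infected at MOI 0.01 with serially diluted compound for 5 days at 37°C. Viability was read by MTT and EC50 derived.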"}, "[6]": {"test_system": "Human immunodeficiency virus 1", "assay": "Antiviral activity against Human immunodeficiency virus 1 group M subtype A1 assessed as days to viral replication breakthrough at 10 nM by cell based assay", "type": "functional"}, "[7]": {"test_system": "Human immunodeficiency virus 1", "assay": "Antiviral activity against Human immunodeficiency virus 1 subtype AG infected in human MT4 cells assessed as reduction in virus induced cytopathicity", "type": "functional, organism-based", "procedure,_shortened": "as §1"}, "[8]": {"test_system": "Human immunodeficiency virus 1", "assay": "Antiviral activity against Human immunodeficiency virus 1 group M subtype F1 assessed as days to viral replication breakthrough at 40 nM by cell based assay", "type": "functional"}, "[9]": {"test_system": "Human immunodeficiency virus 1", "assay": "Antiviral activity against Human immunodeficiency virus 1 subtype F isolate 93BR019 infected in human PBMC cells by cell based assay", "conditions": "Human immunodeficiency virus 1, subtype F isolate 93BR019, PBMC"}, "[10]": {"test_system": "Human immunodeficiency virus 1", "assay": "Antiviral activity against Human immunodeficiency virus 1 group M subtype AE assessed as days to viral replication breakthrough at 10 nM by cell based assay", "type": "functional"}, "[11]": {"test_system": "Human immunodeficiency virus 1", "assay": "Antiviral activity against Human immunodeficiency virus 1 subtype O isolate BCF03 infected in human PBMC cells by cell based assay", "conditions": "Human immunodeficiency virus 1, subtype O isolate BCF03, PBMC"}, "[12]": {"test_system": "Human immunodeficiency virus 2", "assay": "Antiviral activity against Human immunodeficiency virus 2 ROD infected in human MT4 cells assessed as reduction in virus induced cytopathicity", "type": "functional, organism-based", "conditions": "Human immunodeficiency virus 2, ISOLATE ROD", "procedure,_shortened": "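MT4 cells (1.5 × 10^5/ml) infected with HIV (MOI 0.01) were added to serial compound dilutions and incubated 5 days at 37°C in 5% CO2. Protection from virus-induced cell death was read by MTT tetrazolium colorimetry, giving an EC50 in micromolar.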"}, "[13]": {"test_system": "Human immunodeficiency virus 1", "assay": "Antiviral activity against Human immunodeficiency virus 1 group M subtype B assessed as days viral replication at 200 nM by cell based assay", "type": "functional"}, "[14]": {"test_system": "Human immunodeficiency virus 1", "assay": "Antiviral activity against Human immunodeficiency virus 1 subtype D isolate 92UG024 infected in human PBMC cells by cell based assay", "conditions": "Human immunodeficiency virus 1, subtype D 92UG024, PBMC"}, "[15]": {"test_system": "Human immunodeficiency virus 1", "assay": "Antiviral activity against Human immunodeficiency virus 1 group M subtype A1 assessed as days to viral replication breakthrough at 200 nM by cell based assay", "type": "functional"}, "[16]": {"test_system": "Human immunodeficiency virus 1", "assay": "Antiviral activity against Human immunodeficiency virus 1 group M subtype AG assessed as days to viral replication breakthrough at 10 nM by cell based assay", "type": "functional"}, "[17]": {"test_system": "Human immunodeficiency virus 1", "assay": "Antiviral activity against Human immunodeficiency virus 1 subtype C isolate 93IN101 infected in human PBMC cells by cell based assay", "conditions": "Human immunodeficiency virus 1, subtype C isolate 93IN101, PBMC"}, "[18]": {"test_system": "Human immunodeficiency virus 1", "assay": "Antiviral activity against Human immunodeficiency virus 1 group M subtype B assessed as days to viral replication breakthrough at 40 nM by cell based assay", "type": "functional"}, "[19]": {"test_system": "Human immunodeficiency virus 1", "assay": "Antiviral activity against Human immunodeficiency virus 1 group M subtype G assessed as days to viral replication breakthrough at 10 nM by cell based assay", "type": "functional"}, "[20]": {"test_system": "Human immunodeficiency virus 1", "assay": "Antiviral activity against Human immunodeficiency virus 1 subtype G isolate RU132 infected in human PBMC cells by cell based assay", "conditions": "Human immunodeficiency virus 1, subtype G isolate RU132, PBMC"}, "[21]": {"test_system": "Human immunodeficiency virus 1", "assay": "Antiviral activity against Human immunodeficiency virus 1 subtype A isolate 92RW020 infected in human PBMC cells by cell based assay", "conditions": "Human immunodeficiency virus 1, subtype A isolate 92RW020, PBMC"}, "[22]": {"test_system": "Human immunodeficiency virus 1", "assay": "Antiviral activity against Human immunodeficiency virus 1 group M subtype C assessed as days to viral replication breakthrough at 200 nM by cell based assay", "type": "functional"}, "[23]": {"test_system": "Human immunodeficiency virus 1", "assay": "Antiviral activity against Human immunodeficiency virus 1 group M subtype H assessed as days to viral replication breakthrough at 40 nM by cell based assay", "type": "functional"}, "[24]": {"test_system": "Human immunodeficiency virus 1", "assay": "Antiviral activity against Human immunodeficiency virus 1 group M subtype BG assessed as days to viral replication breakthrough at 200 nM by cell based assay", "type": "functional"}, "[25]": {"test_system": "Human immunodeficiency virus 1", "assay": "Antiviral activity against Human immunodeficiency virus 1 subtype C isolate 93MW959 infected in human PBMC cells by cell based assay", "conditions": "Human immunodeficiency virus 1, subtype C isolate 93MW959, PBMC"}, "[26]": {"test_system": "Human immunodeficiency virus 1", "assay": "Antiviral activity against Human immunodeficiency virus 1 subtype B isolate 93BR021 infected in human PBMC cells by cell based assay", "conditions": "Human immunodeficiency virus 1, subtype B isolate 93BR021, PBMC"}, "[27]": {"test_system": "Human immunodeficiency virus 1", "assay": "Antiviral activity against Human immunodeficiency virus 1 group M subtype D assessed as days to viral replication breakthrough at 200 nM by cell based assay", "type": "functional"}, "[28]": {"test_system": "Human immunodeficiency virus 1", "assay": "Antiviral activity against Human immunodeficiency virus 1 group M subtype B assessed as days to viral replication breakthrough at 10 nM by cell based assay", "type": "functional"}, "MT4": {"test_system": "MT4", "assay": "Cytotoxicity against human MT4 cells by cell based assay", "procedure,_shortened": "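Cytotoxicity in MT4 cells from cell-based assays gave a 50% cytotoxic concentration, reported as a median with first- to third-quartile values over the stated number of experiments.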"}, "[29]": {"test_system": "Human immunodeficiency virus 1", "assay": "Antiviral activity against Human immunodeficiency virus 1 group M subtype G assessed as days to viral replication breakthrough at 40 nM by cell based assay", "type": "functional"}, "[30]": {"test_system": "Human immunodeficiency virus 1", "assay": "Antiviral activity against Human immunodeficiency virus 1 subtype E isolate 93TH073 infected in human PBMC cells by cell based assay", "conditions": "Human immunodeficiency virus 1, subtype E 93TH073, PBMC"}, "[31]": {"test_system": "Human immunodeficiency virus 1", "assay": "Antiviral activity against Human immunodeficiency virus 1 group M subtype F1 assessed as days to viral replication breakthrough at 200 nM by cell based assay", "type": "functional"}, "[32]": {"test_system": "Human immunodeficiency virus 1", "assay": "Antiviral activity against Human immunodeficiency virus 1 group M subtype G assessed as days to viral replication breakthrough at 200 nM by cell based assay", "type": "functional"}, "[33]": {"test_system": "Human immunodeficiency virus 1", "assay": "Antiviral activity against Human immunodeficiency virus 1 subtype F isolate 93BR029 infected in human PBMC cells by cell based assay", "conditions": "Human immunodeficiency virus 1, subtype F isolate 93BR029, PBMC"}, "[34]": {"test_system": "Human immunodeficiency virus 1", "assay": "Antiviral activity against Human immunodeficiency virus 1 group M subtype A1 assessed as days to viral replication breakthrough at 40 nM by cell based assay", "type": "functional"}, "[35]": {"test_system": "Human immunodeficiency virus 1", "assay": "Antiviral activity against Human immunodeficiency virus 1 subtype E isolate CMU08 infected in human PBMC cells by cell based assay", "conditions": "Human immunodeficiency virus 1, subtype E isolate CMU08, PBMC"}, "[36]": {"test_system": "Human immunodeficiency virus 1", "assay": "Antiviral activity against Human immunodeficiency virus 1 subtype F isolate 93BR020 infected in human PBMC cells by cell based assay", "conditions": "Human immunodeficiency virus 1, subtype F isolate 93BR020, PBMC"}},
  "data": [
    {"molecule": "Cc1cc(/C=C/C#N)cc(C)c1Nc1ccnc(Nc2ccc(C#N)cc2)n1", "note": "[RILPIVIRINE]", "values": [
      {"measurement": "Activity", "setting": "[1]", "value": "> 31", "unit": "days"},
      {"measurement": "Activity", "setting": "[2]", "value": "> 31", "unit": "days"},
      {"measurement": "Activity", "setting": "[3]", "value": "> 31", "unit": "days"},
      {"measurement": "Activity", "setting": "[4]", "value": "> 31", "unit": "days"},
      {"measurement": "EC50", "setting": "[5]", "value": 0.14, "unit": "nM"},
      {"measurement": "Activity", "setting": "[6]", "value": 10, "unit": "days"},
      {"measurement": "EC50", "setting": "[7]", "value": 0.13, "unit": "nM"},
      {"measurement": "Activity", "setting": "[8]", "value": "> 31", "unit": "days"},
      {"measurement": "EC50", "setting": "[9]", "value": 0.95, "unit": "nM"},
      {"measurement": "Activity", "setting": "[10]", "value": "> 31", "unit": "days"},
      {"measurement": "EC50", "setting": "[11]", "value": 8.45, "unit": "nM"},
      {"measurement": "EC50", "setting": "[12]", "value": 5220, "unit": "nM"},
      {"measurement": "Activity", "setting": "[13]", "value": "> 31", "unit": "days"},
      {"measurement": "EC50", "setting": "[14]", "value": 0.38, "unit": "nM"},
      {"measurement": "Activity", "setting": "[15]", "value": "> 31", "unit": "days"},
      {"measurement": "Activity", "setting": "[16]", "value": "> 31", "unit": "days"},
      {"measurement": "EC50", "setting": "[17]", "value": 0.53, "unit": "nM"},
      {"measurement": "Activity", "setting": "[18]", "value": "> 31", "unit": "days"},
      {"measurement": "Activity", "setting": "[19]", "value": "> 31", "unit": "days"},
      {"measurement": "EC50", "setting": "[20]", "value": 0.51, "unit": "nM"},
      {"measurement": "EC50", "setting": "[21]", "value": 0.07, "unit": "nM"},
      {"measurement": "Activity", "setting": "[22]", "value": "> 31", "unit": "days"},
      {"measurement": "Activity", "setting": "[23]", "value": "> 31", "unit": "days"},
      {"measurement": "Activity", "setting": "[24]", "value": "> 31", "unit": "days"},
      {"measurement": "EC50", "setting": "[25]", "value": 0.11, "unit": "nM"},
      {"measurement": "EC50", "setting": "[26]", "value": 0.23, "unit": "nM"},
      {"measurement": "Activity", "setting": "[27]", "value": "> 31", "unit": "days"},
      {"measurement": "Activity", "setting": "[28]", "value": 7, "unit": "days"},
      {"measurement": "Activity", "setting": "MT4", "value": 5.91, "unit": "µM"},
      {"measurement": "Activity", "setting": "[29]", "value": "> 31", "unit": "days"},
      {"measurement": "EC50", "setting": "[30]", "value": 0.07, "unit": "nM"},
      {"measurement": "Activity", "setting": "[31]", "value": "> 31", "unit": "days"},
      {"measurement": "Activity", "setting": "[32]", "value": "> 31", "unit": "days"},
      {"measurement": "EC50", "setting": "[33]", "value": 0.19, "unit": "nM"},
      {"measurement": "Activity", "setting": "[34]", "value": "> 31", "unit": "days"},
      {"measurement": "EC50", "setting": "[35]", "value": 1.01, "unit": "nM"},
      {"measurement": "EC50", "setting": "[36]", "value": 0.16, "unit": "nM"}
    ]}
  ]
}
